Data set [1] in a line: Half life in Dunkin-Hartley guinea pig plasma at 5 mM by HPLC analysis. Type of data set: ADME, cell-free, Cavia porcellus. Conditions: for t1/2: 5000 µM; call rule not given here. The procedure, abridged:
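Pooled plasma from female Dunkin Hartley guinea pigs was pre-warmed 2 min at 37 °C, then prodrug was added from a 5.0 mM stock. Runs were in triplicate. Aliquots were taken at 0, 2.5, 5, 10, 15 and 30 min, quenched with an equal volume of acetonitrile, filtered and analysed by reversed-phase HPLC at 300 nm for half-life.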

The subject of the next data set is Plasma. Nature of the data set: (§1) Half life in human plasma at 5 mM by HPLC analysis. It is filed as ADME, cell-free. The settings on record: 5000 µM.
Data set [2] can be described thus: Half life in simulated gastric fluid at 100 uM at pH 1.2 by HPLC analysis. Type of data set: physicochemical. The settings on record: for t1/2: simulated gi fluid, pH 1.2, 100 µM. The procedure, abridged:
(§2)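 Meropenem or prodrug at 100 µM final (from a 5.0 mM DMSO stock) incubated at 37 °C in triplicate in simulated gastric fluid pH 1.2, 100 mM MES pH 6.0, or pH 7.4 buffer, after 2 min buffer pre-warming. Aliquots taken at 0–120 min and injected directly onto reversed-phase HPLC with UV at 300 nm. Half-life, % prodrug remaining at 120 min, or species concentration over time was reported.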

Data set [3] in a line: Half life in HEPES buffer at 100 uM at pH 7.4 by HPLC analysis. Conditions: pH 7.4, 100 µM. It is filed as physicochemical. The procedure, abridged:
as §2

Data set [4] is described as follows: as §1. Type of data set: ADME, cell-free.
Data set [5] can be described thus: Prodrug stability in HEPES buffer assessed as prodrug remaining at 100 uM after 120 mins at pH 7.4 by HPLC analysis. Type of data set: physicochemical. Conditions: pH 7.4, 2 h. The procedure, abridged:
as §2

Data set [6] can be described thus: Prodrug stability in MES buffer assessed as prodrug remaining at 100 uM after 120 mins at pH 6 by HPLC analysis. It is filed as physicochemical. The settings on record: pH 6, 2 h. The procedure, abridged: as §2
The nature of data set [7]: Half life in MES buffer at 100 uM at pH 6 by HPLC analysis. Type of data set: physicochemical. The settings on record: pH 6, 100 µM. The procedure, abridged:
as §2

Data set [8] can be described thus: Stability in HEPES buffer assessed as prodrug conversion to meropenem at pH 7.4 by HPLC analysis. Type of data set: physicochemical. In outline: as §2
Data set [9] in a line: Stability in HEPES buffer assessed as prodrug conversion to 1-Benzosuberol at pH 7.4 by HPLC analysis. It is filed as physicochemical.
A short description of data set [10]: Chemical stability of the compound in simulated gastric fluid assessed as compound remaining at 10 uM after 60 mins at pH 1.2. It is filed as physicochemical. Conditions: read-out: Stability.
Data set [11] in a line: Chemical stability of the compound in simulated gastric fluid assessed as drug degradation at 10 uM after 30 mins at pH 1.2. Type of data set: physicochemical. The settings on record: read-out: Drug degradation.
A short description of data set [12]: Lipophilicity, log D of the compound. Type of data set: physicochemical. Conditions: octanol/water.

The values that follow come from ChEMBL document CHEMBL2412988, “Synthesis, pH-dependent, and plasma stability of meropenem prodrugs for potential use against drug-resistant tuberculosis” (Bioorg Med Chem, 2013).

Molecules are shown by their SMILES. A value given as a limit tells only on which side of the number the result lay.

Take `C[C@@H](O)[C@H]1C(=O)N2C(C(=O)OCOC(=O)O[C@@H]3CCCCc4ccccc43)=C(S[C@@H]3CN[C@H](C(=O)N(C)C)C3)[C@H](C)[C@H]12`: the t1/2 in data set [1] was 0.9 min; in the data set on Plasma it was 34 min; in data set [2], 11 min; in [3], 27 min.

As for `CC(C)OC(=O)OC(C)OC(=O)C1=C(S[C@@H]2CN[C@H](C(=O)N(C)C)C2)[C@H](C)[C@@H]2[C@@H]([C@@H](C)O)C(=O)N12` (some centres not stated), the half-life at 5000 µM in data set [1] (Dunkin-Hartley) was 1.4 min; in [4], 11 min. Besides, the figures for the Stability in [5] (2 h) and in data set [6] (2 h) were 87% and 92%, respectively. For the same compound, the half-life at 100 µM in data set [2] (simulated gastric fluid, pH 1.2) was 9.8 min.

In turn, `C[C@@H](O)[C@H]1C(=O)N2C(C(=O)OCOC(=O)O[C@H]3CCc4ccccc43)=C(S[C@@H]3CN[C@H](C(=O)N(C)C)C3)[C@H](C)[C@H]12` showed a t1/2 in [3] of under 1 min.

For `C[C@@H](O)[C@H]1C(=O)N2C(C(=O)OCOC(=O)O[C@H]3CCCc4ccccc43)=C(S[C@@H]3CN[C@H](C(=O)N(C)C)C3)[C@H](C)[C@H]12`, the t1/2 was 1.4 min in [3] and 0.9 min in data set [7].

With `C[C@@H](O)[C@H]1C(=O)N2C(C(=O)OCOC(=O)O[C@@H]3CCCc4ccccc43)=C(S[C@@H]3CN[C@H](C(=O)N(C)C)C3)[C@H](C)[C@H]12`, the values for the t1/2 in data set [3] and in [7] were 1.5 min and 0.96 min, respectively.

Turning to `C[C@@H](O)[C@H]1C(=O)N2C(C(=O)OCOC(=O)O[C@H]3CCCCc4ccccc43)=C(S[C@@H]3CN[C@H](C(=O)N(C)C)C3)[C@H](C)[C@H]12`, the t1/2 is given as 1.3 min in data set [1]; 44 min in the data set on Plasma; 9.3 min in data set [2]; 28 min in data set [3]; 32 min in data set [7]. In addition, the Drug metabolism entry in data set [8] and in data set [9] was “Active” throughout.

For the compound `CC(=O)N1C[C@@H](SC2=C(C(=O)OCOC(=O)O[C@H]3CCCCc4ccccc43)N3C(=O)[C@H]([C@@H](C)O)[C@H]3[C@H]2C)C[C@H]1C(=O)N(C)C`, the t1/2 is 7 min in data set [2], 28 min in data set [3] and 28 min in [7].

As to `C[C@@H](O)[C@H]1C(=O)N2C(C(=O)OCOC(=O)OC3Cc4ccccc4C3)=C(S[C@@H]3CN[C@H](C(=O)N(C)C)C3)[C@H](C)[C@H]12`, the t1/2 is recorded as 0.9 min in [1], 4.3 min with Plasma and 13 min in data set [2]. In addition, the values for the Stability in data set [5] and in [6] were 70% and 96%, respectively.

In the case of `CC(OC(=O)O[C@H]1CCCCc2ccccc21)OC(=O)C1=C(S[C@@H]2CN[C@H](C(=O)N(C)C)C2)[C@H](C)[C@@H]2[C@@H]([C@@H](C)O)C(=O)N12` (mixture of isomers), the t1/2 in data set [2] is recorded as 18 min; in data set [3], 64 min; in [7] it was 80 min.

For the compound `C[C@@H](O)[C@H]1C(=O)N2C(C(=O)OCOC(=O)OC3CCc4ccccc4C3)=C(S[C@@H]3CN[C@H](C(=O)N(C)C)C3)[C@H](C)[C@H]12` (mixture of isomers), the results for the t1/2 (in [1]; with Plasma; in data set [2]) were 1.7 min, 8.1 min and 14 min, respectively. Further, the Stability was 78% in data set [5] and 93% in data set [6].

For the compound `C[C@@H](O)[C@H]1C(=O)N2C(C(=O)OCOC(=O)OC3CCCc4ccccc4C3)=C(S[C@@H]3CN[C@H](C(=O)N(C)C)C3)[C@H](C)[C@H]12` (mixture of isomers), the figures for the t1/2 (in data set [1]; with Plasma; in data set [2]) were 1.9 min, 23 min and 21 min, respectively. Also, the Stability in [5] came out at 79%; in [6] it was 96%.

On to `CC(C)OC(=O)OC(C)OC(=O)C1=C(S[C@@H]2CN[C@H](C(=O)N(C)C)C2)[C@H](C)[C@@H]2[C@@H]([C@@H](C)O)C(=O)N12` (single isomer, unassigned; diastereomer 1), for which the values for the t1/2 (in data set [1]; in the data set with Plasma; in data set [2]) were 6.5 min, 108 min and 8.8 min, respectively. For the same compound, the Stability in data set [5] (2 h) was 90%; in data set [6] (2 h) it was 94%.

On to `Nc1nc(/C(=C/CC(=O)O)C(=O)N[C@@H]2C(=O)N3C(C(=O)O)=CCS[C@H]23)cs1` [CEFTIBUTEN], for which the remaining at 1 h, 10 µM in [10] was 94%.

On to `C[C@@H](O)[C@H]1C(=O)N2C(C(=O)O)=C([C@H]3CCCO3)S[C@H]12` [FAROPENEM], for which the remaining at 1 h, 10 µM in data set [10] was 70%.

Turning to `C[C@@H](O)[C@H]1C(=O)N2C(C(=O)O)=C(S[C@@H]3CN[C@H](C(=O)N(C)C)C3)[C@H](C)[C@H]12` [MEROPENEM], in [10], the remaining at 1 h, 10 µM was 5%. Moreover, in data set [11], the degraded at 0.5 h, 10 µM was 80%. This compound returned a logD in [12] of under 2.5.

A word on the half-life: it is how long it takes for the measured level to halve. The low end stands for rapid decline, the high end for slow decline. A word on the logD: it is the decadic logarithm of the distribution of all forms, ionised or not, between an organic phase and buffer at a given pH.
